Measured values from ChEMBL document CHEMBL4325893, “Synthesis and antibacterial profiles of targeted triclosan derivatives” (2019).
In brackets after ≈: the same amount, converted by molar mass.

Columns and labels:
Aeromonas hydrophila = test: Antibacterial activity against Aeromonas hydrophila OCC 778 after 18 hrs; format: functional; settings: OCC 778, 18 h
How it was run: (§1)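 Broth microdilution in Nutrient Broth No. 2; stocks in ethanol diluted to 0.01–128 µg/ml (triclosan) or 0.25–256 µg/ml (glycosides). Overnight 37 °C NB2 cultures diluted 1 in 10^4 in saline and added to the dilutions. Incubation at 37 °C with agitation, OD read every 15 min; MIC is the lowest concentration preventing any OD rise after 18 h.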

Citrobacter freundii [1] = test: Antibacterial activity against Citrobacter freundii OCC 851 after 18 hrs; format: functional; settings: OCC 851, 18 h; how it was run: as §1
Cronobacter sakazakii = test: Antibacterial activity against Cronobacter sakazakii 29544 after 18 hrs; format: functional; settings: Cronobacter sakazakii, 29544, 18 h; how it was run: as §1
Klebsiella aerogenes [2] = test: Antibacterial activity against Enterobacter aerogenes ATCC 13048 after 18 hrs; format: functional; settings: ATCC 13048, 18 h; how it was run: as §1
[3] = Antibacterial activity against Enterobacter cloacae ATCC 13047 after 18 hrs; format: functional, Enterobacter cloacae subsp. cloacae; settings: ATCC 13047, 18 h; how it was run: as §1
Escherichia coli [4] = test: Antibacterial activity against Escherichia coli ATCC 8739 after 18 hrs; format: functional; settings: ATCC 8739, 18 h; how it was run: as §1
Escherichia coli [5] = test: Antibacterial activity against Escherichia coli ATCC 10536 after 18 hrs; format: functional; settings: ATCC 10536, 18 h; how it was run: as §1
Escherichia coli [6] = test: Antibacterial activity against Escherichia coli ATCC 11775 after 18 hrs; format: functional; how it was run: as §1
Escherichia coli [7] = test: Antibacterial activity against Escherichia coli ATCC 25922 after 18 hrs; format: functional; settings: ATCC 25922, 18 h; how it was run: as §1
Escherichia coli [8] = test: Antibacterial activity against Escherichia coli ATCC 35218 after 18 hrs; format: functional; settings: ATCC 35218, 18 h; how it was run: as §1
Escherichia coli [9] = test: Antibacterial activity against Escherichia coli 700728 after 18 hrs; format: functional; settings: Escherichia coli, 700728, 18 h; how it was run: as §1
Escherichia coli [10] = test: Antibacterial activity against Escherichia coli NCTC 13216 after 18 hrs; format: functional; settings: NCTC 13216, 18 h; how it was run: as §1
Escherichia coli [11] = test: Antibacterial activity against Escherichia coli OCC 122 after 18 hrs; format: functional; settings: OCC 122, 18 h; how it was run: as §1
Escherichia hermannii = test: Antibacterial activity against Escherichia hermannii 33650 after 18 hrs; format: functional; settings: Atlantibacter hermannii, 33650, 18 h; how it was run: as §1
Hafnia alvei = test: Antibacterial activity against Hafnia alvei 13337 after 18 hrs; format: functional; settings: Hafnia alvei, 13337, 18 h; how it was run: as §1
Klebsiella aerogenes [12] = test: Antibacterial activity against Klebsiella aerogenes NCTC 8167 after 18 hrs; format: functional; settings: NCTC 8167, 18 h; how it was run: as §1
Klebsiella pneumoniae [13] = test: Antibacterial activity against Klebsiella pneumoniae ATCC 10031 after 18 hrs; format: functional; settings: ATCC 10031, 18 h; how it was run: as §1
Proteus mirabilis = test: Antibacterial activity against Proteus mirabilis ATCC 12453 after 18 hrs; format: functional; settings: ATCC 12453, 18 h; how it was run: as §1
Proteus vulgaris = test: Antibacterial activity against Proteus vulgaris OCC 195 after 18 hrs; format: functional; settings: OCC 195, 18 h; how it was run: as §1
Pseudomonas aeruginosa = test: Antibacterial activity against Pseudomonas aeruginosa ATCC 27853 after 18 hrs; format: functional; settings: ATCC 27853, 18 h; how it was run: as §1
Klebsiella pneumoniae [14] = test: Antibacterial activity against Klebsiella pneumoniae ATCC 13883 after 18 hrs; format: functional; settings: ATCC 13883, 18 h; how it was run: as §1
Citrobacter freundii [15] = test: Antibacterial activity against Citrobacter freundii 8090 after 18 hrs; format: functional; settings: Citrobacter freundii, 8090, 18 h; how it was run: as §1
Serratia marcescens = test: Antibacterial activity against Serratia marcescens OCC 217 after 18 hrs; format: functional; settings: OCC 217, 18 h; how it was run: as §1
Bacillus cereus = test: Antibacterial activity against Bacillus cereus ATCC 14579 after 18 hrs; format: functional; settings: ATCC 14579, 18 h; how it was run: as §1
Bacillus subtilis = test: Antibacterial activity against Bacillus subtilis NCTC 10073 after 18 hrs; format: functional; settings: NCTC 10073, 18 h; how it was run: as §1
Enterococcus faecalis [16] = test: Antibacterial activity against Enterococcus faecalis ATCC 29212 after 18 hrs; format: functional; settings: ATCC 29212, 18 h; how it was run: as §1
Enterococcus faecalis [17] = test: Antibacterial activity against Enterococcus faecalis ATCC 33186 after 18 hrs; format: functional; settings: ATCC 33186, 18 h; how it was run: as §1
Enterococcus faecium = test: Antibacterial activity against Enterococcus faecium ATCC 19434 after 18 hrs; format: functional; settings: ATCC 19434, 18 h; how it was run: as §1

With `O[C@@H]1[C@H](Oc2cc(Cl)ccc2Oc2ccc(Cl)cc2Cl)OC[C@@H](O)[C@H]1O` the MIC (Aeromonas hydrophila) was greater than 256 µg/mL, the MIC (Citrobacter freundii [1]) was 64 µg/mL (≈ 152 µM) and the MIC (Cronobacter sakazakii) was 128 µg/mL (≈ 304 µM). The MIC (Klebsiella aerogenes [2]) was 128 µg/mL (≈ 304 µM), the MIC [3] was 16 µg/mL (≈ 37.9 µM) and the MIC (Escherichia coli [4]) was 8 to 32 µg/mL (≈ 19 to 75.9 µM). It also gave an MIC (Escherichia coli [5]) of 8 to 32 µg/mL (≈ 19 to 75.9 µM), an MIC (Escherichia coli [6]) of 8 to 32 µg/mL (≈ 19 to 75.9 µM) and an MIC (Escherichia coli [7]) of 8 to 32 µg/mL (≈ 19 to 75.9 µM). For the same compound, the MIC (Escherichia coli [8]) was 8 to 32 µg/mL (≈ 19 to 75.9 µM), the MIC (Escherichia coli [9]) was 8 to 32 µg/mL (≈ 19 to 75.9 µM) and the MIC (Escherichia coli [10]) was 8 to 32 µg/mL (≈ 19 to 75.9 µM). The MIC (Escherichia coli [11]) was 8 to 32 µg/mL (≈ 19 to 75.9 µM), the MIC (Escherichia hermannii) was 32 µg/mL (≈ 75.9 µM) and the MIC (Hafnia alvei) was 4 µg/mL (≈ 9.49 µM). It also gave an MIC (Klebsiella aerogenes [12]) of 32 µg/mL (≈ 75.9 µM), an MIC (Klebsiella pneumoniae [13]) of 4 µg/mL (≈ 9.49 µM) and an MIC (Proteus mirabilis) of 32 µg/mL (≈ 75.9 µM). The MIC (Proteus vulgaris) was 128 µg/mL (≈ 304 µM), the MIC (Pseudomonas aeruginosa) was greater than 256 µg/mL and the MIC (Klebsiella pneumoniae [14]) was 4 µg/mL (≈ 9.49 µM). It also gave an MIC (Citrobacter freundii [15]) of 64 µg/mL (≈ 152 µM), an MIC (Serratia marcescens) greater than 256 µg/mL and an MIC (Bacillus cereus) of 128 µg/mL (≈ 304 µM). It also gave an MIC (Bacillus subtilis) of 128 µg/mL (≈ 304 µM), an MIC (Enterococcus faecalis [16]) of 256 µg/mL (≈ 607 µM) and an MIC (Enterococcus faecalis [17]) of 256 µg/mL (≈ 607 µM). It also gave an MIC (Enterococcus faecium) of 256 µg/mL (≈ 607 µM).
